Source: ChEMBL document CHEMBL1806416, “Synthesis of 2,4-diaryl chromenopyridines and evaluation of their topoisomerase I and II inhibitory activity, cytotoxicity, and structure-activity relationship” (Eur J Med Chem, 2011)

Columns and labels:
[1] = system: HL-60; experiment: Cytotoxicity against human HL60 cells after 2 days; assay type: functional, cell-based; settings: HL-60, 48 h
Procedure, shortened: (§1)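 Cells grown per supplier's instructions, seeded at 2-4 × 10^4 per well and incubated overnight in medium with 10% FBS, 5% CO2, 37 °C. Day 2: medium replaced with graded compound concentrations from DMSO stock (20 mM). Day 4: CCK-8 added for 4 h, absorbance read at 450 nm. Three experiments, each in triplicate, mean ± S.D.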

[2] = system: HCT-15; experiment: Cytotoxicity against human HCT15 cells after 2 days; assay type: functional, cell-based; settings: HCT-15, 48 h; procedure, shortened: as §1
[3] = system: DU-145; experiment: Cytotoxicity against human DU145 cells after 2 days; assay type: functional, cell-based; settings: DU-145, 48 h; procedure, shortened: as §1
[4] = system: HeLa; experiment: Cytotoxicity against human HeLa cells after 2 days; assay type: functional, cell-based; settings: 48 h; procedure, shortened: as §1
[5] = system: MDA-MB-231; experiment: Cytotoxicity against human MDA-MB-231 cells after 2 days; assay type: functional; procedure, shortened: as §1
[6] = molecular target: DNA topoisomerase 2-alpha (Homo sapiens) (UniProt P11388); experiment: Inhibition of human DNA topoisomerase 2 alpha assessed as inhibition of supercoiled pBR322 DNA relaxation at 100 uM after 30 mins by gel electrophoresis
DNA topoisomerase 2-alpha (Homo sapiens), sequence (P11388 whole entry): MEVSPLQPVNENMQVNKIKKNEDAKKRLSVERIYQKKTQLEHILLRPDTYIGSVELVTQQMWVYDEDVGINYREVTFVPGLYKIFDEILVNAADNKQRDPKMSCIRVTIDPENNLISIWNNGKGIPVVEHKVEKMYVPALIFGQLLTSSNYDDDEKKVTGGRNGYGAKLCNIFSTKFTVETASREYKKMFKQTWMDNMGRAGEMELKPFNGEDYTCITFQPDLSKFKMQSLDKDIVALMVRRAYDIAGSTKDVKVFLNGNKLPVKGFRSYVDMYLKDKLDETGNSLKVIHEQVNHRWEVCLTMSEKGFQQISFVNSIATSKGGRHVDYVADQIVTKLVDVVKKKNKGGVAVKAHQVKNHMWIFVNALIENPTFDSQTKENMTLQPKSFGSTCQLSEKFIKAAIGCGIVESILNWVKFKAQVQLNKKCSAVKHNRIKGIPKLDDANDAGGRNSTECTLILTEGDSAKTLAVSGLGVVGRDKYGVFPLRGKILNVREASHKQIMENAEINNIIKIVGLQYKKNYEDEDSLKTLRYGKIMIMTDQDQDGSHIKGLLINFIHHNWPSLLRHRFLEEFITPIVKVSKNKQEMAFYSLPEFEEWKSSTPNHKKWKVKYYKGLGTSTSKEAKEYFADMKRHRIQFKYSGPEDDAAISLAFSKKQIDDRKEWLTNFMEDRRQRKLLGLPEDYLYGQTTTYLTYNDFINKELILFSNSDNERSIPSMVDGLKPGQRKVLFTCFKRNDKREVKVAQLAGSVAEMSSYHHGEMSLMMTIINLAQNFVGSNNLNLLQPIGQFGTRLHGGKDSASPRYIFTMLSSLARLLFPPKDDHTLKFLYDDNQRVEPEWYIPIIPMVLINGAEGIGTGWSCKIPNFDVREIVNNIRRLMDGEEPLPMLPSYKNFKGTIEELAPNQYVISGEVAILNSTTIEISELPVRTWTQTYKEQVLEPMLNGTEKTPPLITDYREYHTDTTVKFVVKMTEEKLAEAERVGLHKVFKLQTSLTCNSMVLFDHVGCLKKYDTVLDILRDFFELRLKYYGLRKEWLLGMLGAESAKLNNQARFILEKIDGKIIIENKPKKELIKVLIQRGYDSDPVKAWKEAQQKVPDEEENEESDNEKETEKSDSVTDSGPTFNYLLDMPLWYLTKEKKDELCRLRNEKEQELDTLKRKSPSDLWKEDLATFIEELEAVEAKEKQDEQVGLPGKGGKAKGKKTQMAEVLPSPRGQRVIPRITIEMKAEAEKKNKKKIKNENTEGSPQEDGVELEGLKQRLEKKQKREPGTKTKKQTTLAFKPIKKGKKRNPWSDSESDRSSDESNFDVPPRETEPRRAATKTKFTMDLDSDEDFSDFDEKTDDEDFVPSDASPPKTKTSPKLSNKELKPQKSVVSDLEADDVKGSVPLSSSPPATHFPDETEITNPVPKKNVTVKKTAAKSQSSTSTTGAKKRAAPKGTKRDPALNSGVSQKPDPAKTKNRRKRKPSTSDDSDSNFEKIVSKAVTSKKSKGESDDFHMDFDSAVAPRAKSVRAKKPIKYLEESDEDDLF
Procedure, shortened: (§2)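 200 ng supercoiled pBR322 with 1 unit human topo IIα, incubated 30 min at 30 °C in 10 mM Tris-HCl pH 7.9, 50 mM NaCl, 5 mM MgCl2, 1 mM EDTA, 1 mM ATP, BSA. Stopped with EDTA. Run on 1% agarose in TAE at 25 V for 4 h, stained with ethidium bromide, supercoiled band quantified under UV. Three experiments in triplicate.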

[7] = molecular target: T1, DNA topoisomerase 1 (Homo sapiens) (UniProt P11387); experiment: Inhibition of human recombinant DNA topoisomerase 1 assessed as inhibition of supercoiled pBR322 DNA relaxation at 100 uM after 30 mins by gel electrophoresis
T1 sequence (whole entry): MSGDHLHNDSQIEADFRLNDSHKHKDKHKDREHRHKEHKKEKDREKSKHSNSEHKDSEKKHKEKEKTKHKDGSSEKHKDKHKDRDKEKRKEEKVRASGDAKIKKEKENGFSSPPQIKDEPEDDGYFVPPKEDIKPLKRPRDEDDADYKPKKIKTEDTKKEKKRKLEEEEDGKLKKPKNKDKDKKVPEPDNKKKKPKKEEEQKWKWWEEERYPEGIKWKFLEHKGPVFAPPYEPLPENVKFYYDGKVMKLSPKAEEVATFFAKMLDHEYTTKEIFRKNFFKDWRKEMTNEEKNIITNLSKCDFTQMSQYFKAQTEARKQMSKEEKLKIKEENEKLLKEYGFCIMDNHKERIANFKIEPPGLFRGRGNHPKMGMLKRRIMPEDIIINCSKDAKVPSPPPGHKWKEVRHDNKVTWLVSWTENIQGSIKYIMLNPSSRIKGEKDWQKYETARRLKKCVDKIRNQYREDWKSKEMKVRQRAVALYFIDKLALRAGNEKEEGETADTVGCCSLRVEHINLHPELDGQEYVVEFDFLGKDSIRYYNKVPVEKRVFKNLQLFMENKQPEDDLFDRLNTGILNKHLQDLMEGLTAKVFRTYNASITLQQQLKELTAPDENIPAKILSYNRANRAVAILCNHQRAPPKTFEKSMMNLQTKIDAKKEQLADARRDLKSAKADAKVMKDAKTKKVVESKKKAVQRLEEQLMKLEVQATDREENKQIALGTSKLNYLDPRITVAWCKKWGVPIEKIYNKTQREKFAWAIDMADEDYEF
Procedure, shortened: (§3)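 100 ng pBR322 with 0.4 units recombinant human topo I, incubated 30 min at 37 °C in 10 mM Tris-HCl pH 7.9, 150 mM NaCl, 0.1% BSA, 1 mM spermidine, 5% glycerol. Stopped with sarcosyl stop solution. Run on 1% agarose in TAE at 15 V for 7 h, stained with ethidium bromide, bands quantified under UV. Three experiments in triplicate.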

[8] = molecular target: T1, DNA topoisomerase 1 (Homo sapiens); experiment: Inhibition of human recombinant DNA topoisomerase 1 assessed as inhibition of supercoiled pBR322 DNA relaxation at 20 uM after 30 mins by gel electrophoresis; procedure, shortened: as §3
[9] = molecular target: DNA topoisomerase 2-alpha (Homo sapiens) (UniProt P11388); experiment: Inhibition of human DNA topoisomerase 2 alpha assessed as inhibition of supercoiled pBR322 DNA relaxation at 20 uM after 30 mins by gel electrophoresis; procedure, shortened: as §2

Row | Structure (SMILES) | IC50 [1] [µM] | IC50 [2] [µM] | IC50 [3] [µM] | IC50 [4] [µM] | IC50 [5] [µM] | inhibition [6] [%] | inhibition [7] [%] | inhibition [8] [%] | inhibition [9] [%]
1 | c1ccc(-c2cc(-c3ccccn3)c3c(n2)-c2ccccc2OC3)cc1 | > 50 | 12.1 | 1.9 | 2.8 | 1.9 | 8.7 | 0 | – | –
2 | c1csc(-c2cc(-c3cccs3)c3c(n2)-c2ccccc2OC3)c1 | – | – | – | – | – | 7.9 | 0.7 | – | –
3 | c1ccc(-c2cc(-c3cccnc3)c3c(n2)-c2ccccc2OC3)cc1 | – | – | – | – | – | 14 | 0 | – | –
4 | c1csc(-c2cc(-c3ccoc3)c3c(n2)-c2ccccc2OC3)c1 | – | – | – | – | – | 8.4 | 0 | – | –
5 | c1ccc(-c2cc(-c3cccs3)c3c(n2)-c2ccccc2OC3)nc1 | 13.7 | 14 | 13.1 | 6.2 | 2.4 | 19.4 | 48.2 | 4.1 | –
6 | c1ccc(-c2cc(-c3cccs3)nc3c2COc2ccccc2-3)cc1 | – | – | – | – | – | 7.5 | 5.5 | – | –
7 | c1ccc(-c2cc(-c3ccccn3)nc3c2COc2ccccc2-3)cc1 | 14.5 | 15.6 | 7.6 | 5 | 11.1 | 7.2 | 3.1 | – | –
8 | c1ccc(-c2cc(-c3ccsc3)c3c(n2)-c2ccccc2OC3)cc1 | > 50 | > 50 | > 50 | > 50 | 11.9 | 17.6 | 3.7 | – | –
9 | c1ccc(-c2cc(-c3ccccc3)c3c(n2)-c2ccccc2OC3)cc1 | 18.8 | 5.1 | 6.9 | 14.2 | 1.8 | 15.4 | 0 | – | –
10 | c1ccc(-c2cc(-c3ccccn3)c3c(n2)-c2ccccc2OC3)nc1 | 0.2 | 23.1 | > 50 | > 50 | 4.7 | 10.7 | 0.6 | – | –
11 | c1cncc(-c2cc(-c3ccco3)nc3c2COc2ccccc2-3)c1 | 1.8 | 0.6 | 4.6 | 2.2 | 1.1 | 5.6 | 41.6 | 15.5 | –
12 | c1coc(-c2cc(-c3ccco3)c3c(n2)-c2ccccc2OC3)c1 | 3.4 | 0.6 | 0.9 | 1.3 | 0.6 | 11.6 | 46.4 | 22.9 | –
13 | c1ccc(-c2cc(-c3cccs3)c3c(n2)-c2ccccc2OC3)cc1 | > 50 | 1.2 | 2.6 | 16 | 3.9 | 10.8 | 0 | – | –
14 | c1ccc(-c2cc(-c3ccco3)nc3c2COc2ccccc2-3)cc1 | 1.4 | 0.4 | 0.1 | 2.3 | 0.2 | 28.4 | 4.9 | – | –
15 | c1ccc(-c2cc(-c3ccco3)c3c(n2)-c2ccccc2OC3)cc1 | 7.3 | 12.3 | 18.6 | 1.4 | 11.6 | 11.5 | 0 | – | –
16 | COc1cccc2c1C(=O)c1c(O)c3c(c(O)c1C2=O)C[C@@](O)(C(=O)CO)C[C@@H]3O[C@H]1C[C@H](N)[C@H](O)[C@H](C)O1 [DOXORUBICIN] | – | – | – | – | 0.4 | – | – | – | –
17 | COc1cc([C@@H]2c3cc4c(cc3[C@@H](O[C@@H]3O[C@@H]5CO[C@@H](C)O[C@H]5[C@H](O)[C@H]3O)[C@H]3COC(=O)[C@H]23)OCO4)cc(OC)c1O [ETOPOSIDE] | – | – | – | – | 0.7 | – | – | – | 22.3
18 | c1ccc(-c2cc(-c3cccnc3)c3c(n2)-c2ccccc2OC3)nc1 | > 50 | 3.3 | 4.4 | 1.3 | 7.2 | 8.7 | 2.6 | – | –
19 | c1ccc(-c2cc(-c3ccsc3)nc3c2COc2ccccc2-3)nc1 | > 50 | 8.3 | 5 | > 50 | 25.8 | 25.3 | 3.3 | – | 3.2
20 | c1coc(-c2cc(-c3cccs3)nc3c2COc2ccccc2-3)c1 | – | – | – | – | – | 14.1 | 9.2 | – | –
21 | CC[C@@]1(O)C(=O)OCc2c1cc1n(c2=O)Cc2cc3ccccc3nc2-1 [CAMPTOTHECIN] | – | – | – | – | 0.3 | – | – | – | –
22 | c1ccc(-c2cc(-c3ccoc3)c3c(n2)-c2ccccc2OC3)cc1 | 6.6 | 31.1 | > 50 | 39.6 | 10 | 10.5 | 1.9 | – | –
23 | c1ccc(-c2cc(-c3ccco3)c3c(n2)-c2ccccc2OC3)nc1 | 18.6 | > 50 | 22.9 | > 50 | 3.3 | 23.4 | 4.4 | – | –
24 | c1ccc(-c2cc(-c3ccco3)nc3c2COc2ccccc2-3)nc1 | – | – | – | – | – | 2 | 11.5 | – | –
25 | c1ccc(-c2cc(-c3cccs3)nc3c2COc2ccccc2-3)nc1 | – | – | – | – | – | 8.5 | 1.8 | – | –
26 | c1coc(-c2cc(-c3cccs3)c3c(n2)-c2ccccc2OC3)c1 | – | – | – | – | – | 6.8 | 0 | – | –
